# Paper PMC3582033 (Cell, 2011)
# How the values were obtained:
# [1] = system: Gsc, Mixl1, Smad7, Skil, SerpinE1, Lefty1 expression in mESCs; experiment: qRT-PCR of activin/nodal target genes in mESCs / embryoid bodies; format: cell-based, mouse
# Summary of the method: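 E14Tg2a.IV mESCs were kept feeder-free with LIF; Trim33-null lines were kept on MEFs. Variants were Trim33 knockdown by lentiviral shRNA, Smad2/3-depleted, Smad4-null, or reconstituted with TRIM33 constructs. Embryoid bodies formed for 2.5 days, then received activin A (50 ng/ml) or SB431542 (10 μM) for 2 h. Total RNA went to qRT-PCR. Mean ± S.D. of quadruplicates, three independent experiments.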
# TRIM33 PHD-Bromo = target: T1, TRIM33 PHD-Bromo (Homo sapiens, UniProt Q9UPN9); experiment: ITC binding of H3; settings: versus H3(1-28) (KD=0.46 μM)
# T1 sequence (Q9UPN9 882-1087 limits assumed): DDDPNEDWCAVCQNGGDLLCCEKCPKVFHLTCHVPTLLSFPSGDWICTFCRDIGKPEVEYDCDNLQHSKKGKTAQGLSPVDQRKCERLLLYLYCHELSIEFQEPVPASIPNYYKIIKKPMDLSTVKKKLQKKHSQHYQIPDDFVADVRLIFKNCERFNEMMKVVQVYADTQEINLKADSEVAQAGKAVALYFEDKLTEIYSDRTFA
# HaCaT keratinocytes [2] = settings: and our unpublished work, ref Gomis et al., 2006; cited from earlier work
# [3] = system: MDA-MB-231 breast carcinoma cells; settings: and our unpublished work, ref Gomis et al., 2006; cited from earlier work
# [4] = system: MDA-MB-231 breast carcinoma cells; experiment: TGF-β gene responses in MDA-MB-231; format: cell-based, human; settings: qRT-PCR, MDA-MB-231, TRIM33 depletion
# HaCaT cells = experiment: Luciferase reporter, SERPINE1; format: cell-based, human; settings: SERPINE1 (PAI1) element
# HaCaT keratinocytes [5] = experiment: TGF-β gene responses in HaCaT; format: cell-based, human; settings: qRT-PCR
# MDA-MB-231 cells = experiment: Luciferase reporter, repeats of Smad binding element; format: cell-based, human; settings: SBE repeats
# [6] = system: Smad4-Smad2/3 complex in mESCs; experiment: Smad2/3 co-immunoprecipitation, Smad4-Smad2/3 complex formation; format: cell-based, mouse
# [7] = system: TRIM33-Smad2/3 complex in mESCs; experiment: Smad2/3 co-immunoprecipitation, TRIM33-Smad2/3 complex formation; format: cell-based, mouse
# [8] = system: Smad4 at Gsc and Mixl1 promoters; experiment: ChIP of Smad4 at Gsc / Mixl1 promoters; format: cell-based, mouse; settings: EBs day 2.5, activin 2 h
# Summary of the method: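 Wild-type, shRNA Trim33-depleted or TRIM33-reconstituted mESCs formed EBs for 2.5 days, then 2 h with activin A (50 ng/ml) or SB431542 (10 μM). Cells were crosslinked in 1% formaldehyde at 37 °C for 10 min and quenched in 0.125 M glycine. Anti-Smad4 ChIP was read by absolute qPCR of Gsc (−0.4 kb) and Mixl1 (−0.5/−0.2 kb) as % input. Mean ± S.D. of quadruplicates, three experiments.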
# [9] = system: TRIM33 at Gsc and Mixl1 promoters; experiment: ChIP of TRIM33 at Gsc / Mixl1 promoters; format: cell-based, mouse
# Summary of the method: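 EBs (day 2.5) came from wild-type, Trim33-depleted, Smad2/3-depleted or Smad4-null mESCs. They were given activin A (50 ng/ml) or SB431542 (10 μM) for 2 h. Formaldehyde crosslinking (1%, 37 °C, 10 min) was quenched with glycine. Anti-TRIM33 ChIP used a kit, with absolute qPCR of Gsc/Mixl1 promoter regions reported as % input. Mean ± S.D. of quadruplicates, at least three experiments.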
# [10] = system: HP1γ at Gsc and Mixl1 promoters; experiment: ChIP of HP1γ at Gsc and Mixl1 promoters; format: cell-based, mouse; settings: wild type and Trim33-null EBs day 2.5, activin 2 h
# Summary of the method: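 Mouse E14Tg2a.IV ESCs (feeder-free, LIF) and Trim33-null ESCs (C57Bl/6J, on MEFs) formed EBs for 2.5 days, then got activin or SB for 2 h. HP1γ or no-antibody ChIP used a kit. Absolute qPCR covered Gsc −2.3 kb and Mixl1 −0.2/−0.5 kb, as % input. Mean ± S.D. of quadruplicates.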
# [11] = system: histone H3 modified residues at Gsc and Mixl1 promoters; experiment: ChIP of histone H3 marks at Gsc and Mixl1 promoters; format: cell-based, mouse; settings: activin
# Summary of the method: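 Histone-mark ChIP used day-2.5 mESC embryoid bodies treated with activin A (50 ng/ml) or SB431542 (10 μM). Cells were fixed with 1% formaldehyde (37 °C, 10 min) and quenched with glycine. Antibodies recognised modified H3 residues; protein A/G beads alone served as negative controls. Mono-nucleosome templates came from micrococcal nuclease digestion. Absolute qRT-PCR, percent of input. Mean ± S.D. of quadruplicates, ≥3 experiments.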
# [12] = system: activin responsive genes in EBs; experiment: Genome-wide transcriptomic analysis; format: cell-based, mouse; settings: >3 fold change
# [13] = system: RNA Pol II at Gsc and Mixl1 promoters; experiment: ChIP of RNA Pol II at Gsc and Mixl1 promoters; format: cell-based, mouse; settings: Gsc -0.1 kb, Mixl1 -0.2 kb, EBs day 2.5, activin 2 h
# Summary of the method: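 Mouse ESC embryoid bodies at day 2.5 (wild type or Trim33-null) received activin or SB431542 for 2 h. ChIP used anti-RNA Pol II. qRT-PCR read Gsc −0.1 kb and Mixl1 −0.2 kb as percent of input. Mean ± S.D. of quadruplicates, two independent experiments.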
compound,measurement,setting,value
"NC(=O)c1ccc(-c2nc(-c3ccc4c(c3)OCO4)c(-c3ccccn3)[nH]2)cc1 [SB431542, reference compound]",sensitivity of endogenous nodal-like factor responses to SB431542,"[1]; mESC EBs, SB431542 10 μM",SB431542-sensitive
H3(1-28) acetylation of K18: H3(1-28) with acetylation of K18,enhancement of binding relative to H3(1-28),TRIM33 PHD-Bromo,2.3 fold
TGF-β,most TGF-β responses on RNAi depletion of Smad2/3 and Smad4 or TRIM33,HaCaT keratinocytes [2],"inhibited by RNAi-mediated depletion of Smad2/3 and Smad4, but not by depletion of TRIM33"
same,most TGF-β responses on RNAi depletion of Smad2/3 and Smad4 or TRIM33,[3],"inhibited by RNAi-mediated depletion of Smad2/3 and Smad4, but not by depletion of TRIM33"
same,"TGF-β response of SMAD7, SKIL and SERPINE1 on TRIM33 depletion",[4],did not significantly alter the TGF-β response
same,reporter response on TRIM33 depletion,HaCaT cells,increased the activity of these constructs
same,"TGF-β response of SMAD7, SKIL and SERPINE1 on TRIM33 depletion",HaCaT keratinocytes [5],did not significantly alter the TGF-β response
same,reporter response on TRIM33 depletion,MDA-MB-231 cells,increased the activity of these constructs
"activin: recombinant activin A (R&D Systems), ligand sharing receptors with nodal",formation of Smad4-Smad2/3 complex on TRIM33 depletion,[6]; TRIM33 shRNA or knock-out mESCs,did not inhibit the formation of the Smad4-Smad2/3 complex
same,t1/2 of Smad4-Smad2/3 complex formation,"[6]; mESCs, activin A 50 ng/ml",~30 min
same,"formation of TRIM33-Smad2/3 complex, Smad4 requirement",[7]; Smad4-null mESCs,did not require Smad4
same,t1/2 of TRIM33-Smad2/3 complex formation,"[7]; mESCs, activin A 50 ng/ml",~30 min
same,"Smad4 ChIP binding, Gsc",[8],Activin-dependent binding of Smad4 occurred only at the ARE
same,"TRIM33 ChIP binding, Mixl1","[9]; EBs day 2.5, activin 2 h",Activin-dependent binding of TRIM33 occurred near the Mixl1 ARE
same,"activin-dependent TRIM33 binding on Smad2/3 depletion, Mixl1",[9]; depletion of Smad2/3,inhibited the activin-dependent binding of TRIM33
same,"activin-induced TRIM33 binding, effect of Smad4",[9]; wild-type versus Smad4-null ESCs,enhanced the activin-induced binding of TRIM33 to its sites
same,HP1γ binding to TRIM33 target regions,[10],inhibited by activin addition in a TRIM33-dependent manner
same,responsiveness to activin,[1]; Cripto/cryptic-depleted cells,remained responsive to activin
same,"induction of Gsc, Mixl1, Smad7","[1]; RNAi-mediated depletion of TRIM33, EB 2.5 days, activin 2 h",strongly blunted the induction of Gsc and Mixl1 but not that of Smad7
same,"Gsc, Mixl1 and Smad7 responses to added activin","[1]; Smad4-null or Smad2/3-depleted mESCs, EB 2.5 days, 2 h","lacked Gsc, Mixl1 and Smad7 responses"
same,Gsc and Mixl1 responses,[1]; TRIM33-depleted cells reconstituted with shRNA-insensitive TRIM33 vector,restored the Gsc and Mixl1 responses
same,"expression of Smad7, Skil and SerpinE1","[1]; Trim33-null ESC lines, activin",stimulated the expression of the common Smad2/3 target genes
same,Lefty1 induction by activin,"[1]; Trim33-null mESCs, Smad4-null mESCs depleted of TRIM33",blunted
same,expression of Gsc and Mixl1,"[1]; two independent Trim33-null ESC lines, activin",failed to stimulate the expression of Gsc and Mixl1
same,level of H3K18ac,[11]; TRIM33 binding regions and throughout Gsc and Mixl1 promoters,"rapid, marked increase in the level of H3K18ac"
same,levels of H3K14ac and H3K23ac,[11],increased by activin
same,level of H3K9me3,[11]; throughout these regions of Gsc and Mixl1 promoters,did not affect the level of H3K9me3
same,total activin gene responses,[12]; p<0.05,407 responses
same,activin gene responses requiring both Smad4 and TRIM33,"[12]; p<0.05, of 407 responses",333 responses
same,level of Pol II binding to initiator region,[13],increase in the level of Pol II binding
